In the M2OR odorant receptor database:

Experiments:
Settings in all cases: stereoisomer not certain
OR11H2 (Homo sapiens) = target: T1, OR11H2 (Homo sapiens) (UniProt Q8NH07)
T1 sequence (whole entry): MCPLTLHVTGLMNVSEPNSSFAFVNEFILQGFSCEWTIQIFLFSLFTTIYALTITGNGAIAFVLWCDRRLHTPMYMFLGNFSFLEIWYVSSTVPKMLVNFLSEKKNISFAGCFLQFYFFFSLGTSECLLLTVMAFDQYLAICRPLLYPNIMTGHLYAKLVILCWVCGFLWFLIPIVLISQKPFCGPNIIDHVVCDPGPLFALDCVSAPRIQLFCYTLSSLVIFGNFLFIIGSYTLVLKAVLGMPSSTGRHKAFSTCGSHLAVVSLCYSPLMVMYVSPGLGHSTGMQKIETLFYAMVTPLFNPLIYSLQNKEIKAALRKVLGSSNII
Method in brief: (§1)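 Assay methods differ from source to source, frequently being transient luciferase assays in mammalian cell lines. For each receptor–molecule pair, the label responsive (active) applies when the original authors judged the measured signal statistically different from baseline, and non-responsive (inactive) applies otherwise.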

OR11H4 (Homo sapiens) = target: T2, OR11H4 (Homo sapiens) (UniProt Q8NGC9)
T2 sequence (whole entry): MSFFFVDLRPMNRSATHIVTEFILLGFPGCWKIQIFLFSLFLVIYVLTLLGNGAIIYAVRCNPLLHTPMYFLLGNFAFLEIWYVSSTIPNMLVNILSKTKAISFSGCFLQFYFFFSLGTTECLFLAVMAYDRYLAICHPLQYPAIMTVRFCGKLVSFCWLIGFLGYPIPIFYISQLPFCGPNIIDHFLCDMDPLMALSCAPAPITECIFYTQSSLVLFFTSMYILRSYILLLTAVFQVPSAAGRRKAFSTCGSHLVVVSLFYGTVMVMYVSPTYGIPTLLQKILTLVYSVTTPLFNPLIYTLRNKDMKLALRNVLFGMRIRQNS
Method in brief: as §1

OR11H6 (Homo sapiens) = target: T3, OR11H6 (Homo sapiens) (UniProt Q8NGC7)
T3 sequence (whole entry): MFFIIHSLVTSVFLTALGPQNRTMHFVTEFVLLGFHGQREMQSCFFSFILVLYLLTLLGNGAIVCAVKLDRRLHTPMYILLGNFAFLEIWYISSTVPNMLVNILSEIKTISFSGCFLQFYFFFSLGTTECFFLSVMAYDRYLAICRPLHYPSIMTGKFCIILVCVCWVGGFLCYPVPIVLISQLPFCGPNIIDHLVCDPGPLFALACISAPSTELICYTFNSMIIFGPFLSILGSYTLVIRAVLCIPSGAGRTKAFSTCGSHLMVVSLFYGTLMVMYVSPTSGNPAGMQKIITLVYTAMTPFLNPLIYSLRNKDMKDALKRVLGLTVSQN
Method in brief: as §1

OR11L1 (Homo sapiens) = target: T4, OR11L1 (Homo sapiens) (UniProt Q8NGX0)
T4 sequence (whole entry): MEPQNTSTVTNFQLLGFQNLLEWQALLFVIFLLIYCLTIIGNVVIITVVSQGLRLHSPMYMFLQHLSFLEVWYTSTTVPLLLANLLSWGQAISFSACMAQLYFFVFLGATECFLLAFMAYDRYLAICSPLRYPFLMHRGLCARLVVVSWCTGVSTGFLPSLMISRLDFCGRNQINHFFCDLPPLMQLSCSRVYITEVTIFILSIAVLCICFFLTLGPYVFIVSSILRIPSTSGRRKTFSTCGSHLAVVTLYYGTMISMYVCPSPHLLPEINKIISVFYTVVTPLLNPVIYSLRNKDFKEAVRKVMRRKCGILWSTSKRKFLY
Method in brief: as §1

OR12D2 (Homo sapiens) = target: T5, OR12D2 (Homo sapiens) (UniProt P58182)
T5 sequence (whole entry): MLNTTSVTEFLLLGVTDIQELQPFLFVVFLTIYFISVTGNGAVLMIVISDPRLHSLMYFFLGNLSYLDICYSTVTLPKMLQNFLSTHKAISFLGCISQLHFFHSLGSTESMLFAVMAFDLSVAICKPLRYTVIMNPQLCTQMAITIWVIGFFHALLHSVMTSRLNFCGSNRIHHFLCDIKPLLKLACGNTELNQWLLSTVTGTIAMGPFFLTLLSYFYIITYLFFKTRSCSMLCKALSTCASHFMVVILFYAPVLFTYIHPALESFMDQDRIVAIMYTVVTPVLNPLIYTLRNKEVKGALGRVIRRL
Method in brief: as §1

OR12D3 (Homo sapiens) = target: T6, OR12D3 (Homo sapiens) (UniProt Q9UGF7)
T6 sequence (whole entry): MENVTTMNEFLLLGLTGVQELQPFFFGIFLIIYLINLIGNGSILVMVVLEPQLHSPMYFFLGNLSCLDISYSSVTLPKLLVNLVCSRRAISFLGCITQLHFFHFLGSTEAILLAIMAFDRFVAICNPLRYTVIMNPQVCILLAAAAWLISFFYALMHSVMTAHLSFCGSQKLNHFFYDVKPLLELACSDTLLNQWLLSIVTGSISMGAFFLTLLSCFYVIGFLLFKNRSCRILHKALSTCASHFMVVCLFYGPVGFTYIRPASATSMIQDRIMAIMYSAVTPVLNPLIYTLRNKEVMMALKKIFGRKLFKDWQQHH
Method in brief: as §1

OR13A1 (Homo sapiens) = target: T7, OR13A1 (Homo sapiens) (UniProt Q8NGR1)
T7 sequence (whole entry): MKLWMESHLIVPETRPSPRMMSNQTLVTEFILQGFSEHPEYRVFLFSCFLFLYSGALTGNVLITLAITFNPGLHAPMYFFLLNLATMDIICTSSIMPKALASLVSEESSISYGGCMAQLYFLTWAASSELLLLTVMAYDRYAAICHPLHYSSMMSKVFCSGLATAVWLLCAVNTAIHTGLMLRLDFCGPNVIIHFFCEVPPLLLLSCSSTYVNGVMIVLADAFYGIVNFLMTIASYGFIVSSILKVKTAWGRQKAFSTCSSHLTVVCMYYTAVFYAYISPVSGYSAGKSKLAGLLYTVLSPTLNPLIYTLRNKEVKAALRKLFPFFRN
Method in brief: as §1

OR13C2 (Homo sapiens) = target: T8, OR13C2 (Homo sapiens) (UniProt Q8NGS9)
T8 sequence (whole entry): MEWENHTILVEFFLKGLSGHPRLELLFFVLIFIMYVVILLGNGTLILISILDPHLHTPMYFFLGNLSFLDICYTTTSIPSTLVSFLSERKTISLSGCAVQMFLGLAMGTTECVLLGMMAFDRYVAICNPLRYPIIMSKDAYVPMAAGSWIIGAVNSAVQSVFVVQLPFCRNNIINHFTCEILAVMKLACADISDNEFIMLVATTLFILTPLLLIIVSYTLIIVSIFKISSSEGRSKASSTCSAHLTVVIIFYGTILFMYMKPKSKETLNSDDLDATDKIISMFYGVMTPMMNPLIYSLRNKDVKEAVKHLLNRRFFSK
Method in brief: as §1

OR13C3 (Homo sapiens) = target: T9, OR13C3 (Homo sapiens) (UniProt Q8NGS6)
T9 sequence (whole entry): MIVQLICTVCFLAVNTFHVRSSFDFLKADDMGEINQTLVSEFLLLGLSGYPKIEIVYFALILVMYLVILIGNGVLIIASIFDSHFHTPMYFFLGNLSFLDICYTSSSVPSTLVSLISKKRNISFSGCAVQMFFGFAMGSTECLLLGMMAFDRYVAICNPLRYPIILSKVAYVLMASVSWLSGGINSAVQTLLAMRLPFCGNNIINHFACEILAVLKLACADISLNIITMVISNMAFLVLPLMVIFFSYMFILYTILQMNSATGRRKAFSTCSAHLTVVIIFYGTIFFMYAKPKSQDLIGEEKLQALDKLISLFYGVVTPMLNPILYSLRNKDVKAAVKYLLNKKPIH
Method in brief: as §1

OR13C4 (Homo sapiens) = target: T10, OR13C4 (Homo sapiens) (UniProt Q8NGS5)
T10 sequence (whole entry): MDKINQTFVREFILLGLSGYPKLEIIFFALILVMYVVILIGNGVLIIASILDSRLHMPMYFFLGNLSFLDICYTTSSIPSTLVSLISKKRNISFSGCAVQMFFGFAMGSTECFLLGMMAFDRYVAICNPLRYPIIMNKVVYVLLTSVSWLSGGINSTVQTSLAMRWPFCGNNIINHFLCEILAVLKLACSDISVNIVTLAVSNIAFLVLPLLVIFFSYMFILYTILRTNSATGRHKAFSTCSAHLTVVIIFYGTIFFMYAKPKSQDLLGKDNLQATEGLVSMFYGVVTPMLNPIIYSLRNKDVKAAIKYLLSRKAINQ
Method in brief: as §1

OR13C5 (Homo sapiens) = target: T11, OR13C5 (Homo sapiens) (UniProt Q8NGS8)
T11 sequence (whole entry): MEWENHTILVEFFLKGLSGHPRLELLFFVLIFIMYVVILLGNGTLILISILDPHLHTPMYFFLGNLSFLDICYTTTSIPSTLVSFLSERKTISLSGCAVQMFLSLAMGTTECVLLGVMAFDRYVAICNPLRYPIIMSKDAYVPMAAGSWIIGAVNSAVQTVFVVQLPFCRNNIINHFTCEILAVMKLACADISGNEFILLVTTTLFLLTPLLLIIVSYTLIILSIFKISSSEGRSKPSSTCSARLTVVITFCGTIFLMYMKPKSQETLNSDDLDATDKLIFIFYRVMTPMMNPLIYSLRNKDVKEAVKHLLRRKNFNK
Method in brief: as §1

OR13C8 (Homo sapiens) = target: T12, OR13C8 (Homo sapiens) (UniProt Q8NGS7)
T12 sequence (whole entry): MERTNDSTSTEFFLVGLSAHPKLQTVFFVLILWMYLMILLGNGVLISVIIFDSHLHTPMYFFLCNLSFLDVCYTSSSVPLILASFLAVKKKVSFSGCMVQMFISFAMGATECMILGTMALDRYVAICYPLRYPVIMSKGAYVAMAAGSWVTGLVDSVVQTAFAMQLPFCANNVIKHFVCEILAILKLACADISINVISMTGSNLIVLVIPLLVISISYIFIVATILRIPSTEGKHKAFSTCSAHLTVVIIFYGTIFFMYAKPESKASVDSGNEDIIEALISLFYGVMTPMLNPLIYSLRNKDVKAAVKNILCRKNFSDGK
Method in brief: as §1

OR13C9 (Homo sapiens) = target: T13, OR13C9 (Homo sapiens) (UniProt Q8NGT0)
T13 sequence (whole entry): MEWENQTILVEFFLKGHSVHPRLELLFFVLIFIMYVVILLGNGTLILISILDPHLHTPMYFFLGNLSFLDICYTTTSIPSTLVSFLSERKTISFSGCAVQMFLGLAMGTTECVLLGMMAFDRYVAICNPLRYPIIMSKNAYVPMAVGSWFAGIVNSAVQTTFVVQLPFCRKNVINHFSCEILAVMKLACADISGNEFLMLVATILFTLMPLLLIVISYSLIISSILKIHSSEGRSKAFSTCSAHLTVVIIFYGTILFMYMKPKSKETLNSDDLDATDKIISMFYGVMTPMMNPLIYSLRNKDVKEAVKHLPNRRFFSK
Method in brief: as §1

OR13D1 (Homo sapiens) = target: T14, OR13D1 (Homo sapiens) (UniProt Q8NGV5)
T14 sequence (whole entry): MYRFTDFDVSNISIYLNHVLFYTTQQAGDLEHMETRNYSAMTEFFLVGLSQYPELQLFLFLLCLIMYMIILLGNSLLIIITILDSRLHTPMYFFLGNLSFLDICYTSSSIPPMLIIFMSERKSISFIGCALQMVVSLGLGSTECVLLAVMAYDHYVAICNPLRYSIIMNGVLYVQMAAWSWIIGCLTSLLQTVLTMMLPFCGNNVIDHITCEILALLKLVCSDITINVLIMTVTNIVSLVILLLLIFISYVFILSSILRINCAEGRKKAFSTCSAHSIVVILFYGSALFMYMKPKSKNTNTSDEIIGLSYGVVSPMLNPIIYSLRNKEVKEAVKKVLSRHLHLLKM
Method in brief: as §1

OR13F1 (Homo sapiens) = target: T15, OR13F1 (Homo sapiens) (UniProt Q8NGS4)
T15 sequence (whole entry): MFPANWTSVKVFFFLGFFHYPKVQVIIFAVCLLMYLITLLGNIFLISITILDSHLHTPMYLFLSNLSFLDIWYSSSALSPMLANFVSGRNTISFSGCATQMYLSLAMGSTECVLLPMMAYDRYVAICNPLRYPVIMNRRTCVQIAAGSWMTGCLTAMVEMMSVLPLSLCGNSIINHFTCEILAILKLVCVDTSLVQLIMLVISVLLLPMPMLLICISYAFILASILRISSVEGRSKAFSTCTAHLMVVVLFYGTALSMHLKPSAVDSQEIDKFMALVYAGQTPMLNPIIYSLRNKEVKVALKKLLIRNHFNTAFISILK
Method in brief: as §1

OR13G1 (Homo sapiens) = target: T16, OR13G1 (Homo sapiens) (UniProt Q8NGZ3)
T16 sequence (whole entry): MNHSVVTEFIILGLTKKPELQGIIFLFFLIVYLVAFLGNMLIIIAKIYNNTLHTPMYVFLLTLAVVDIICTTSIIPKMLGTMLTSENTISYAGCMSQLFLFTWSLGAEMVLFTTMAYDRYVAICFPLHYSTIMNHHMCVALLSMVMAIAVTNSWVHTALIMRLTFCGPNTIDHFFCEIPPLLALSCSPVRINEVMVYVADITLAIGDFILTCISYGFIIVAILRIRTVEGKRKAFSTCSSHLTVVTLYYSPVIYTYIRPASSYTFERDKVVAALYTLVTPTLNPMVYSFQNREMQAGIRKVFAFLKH
Method in brief: as §1

Measured: odorant receptor agonist call

CCCCCC(S)C(C)CO (configuration not stated)
active: OR11H2 (Homo sapiens) | OR13C9 (Homo sapiens)
inactive: all other assays above

CCCCCC(=O)C(C)C(C)=O (configuration not stated)
inactive: all assays above
